Results published in ChEMBL document CHEMBL1131316, “Potent antagonists of somatostatin: synthesis and biology” (J Med Chem, 1998).
Positions of bridges follow the written chain, without caps; N, C: chain ends. Non-standard residues stand in square brackets, D forms with d. Residues, ends and D or L forms follow the SMILES beside them. dBip = N[C@H](Cc1ccc(-c2ccccc2)cc1)C(=O)O; dPhe(4-Cl) = N[C@H](Cc1ccc(Cl)cc1)C(=O)O; 2Nal = N[C@@H](Cc1ccc2ccccc2c1)C(=O)O; d2Nal = N[C@H](Cc1ccc2ccccc2c1)C(=O)O; 3Pal = N[C@@H](Cc1cccnc1)C(=O)O

Columns and labels:
[1] = target: Somatostatin receptor type 2 (Homo sapiens, UniProt P30874); experiment: Binding affinity towards cloned human somatostatin 2 (hsst) receptor
In short: (§1)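 Membranes from CHO-K1 cells stably transfected with the human receptor subtype (calcium phosphate transfection, G418 selection), homogenised and washed in Tris-HCl. Separated by filtration on PEI-soaked GF/C filters; nonspecific binding with 1.0 µM SRIF.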

[2] = target: Somatostatin receptor type 1 (Homo sapiens, UniProt P30872); experiment: Binding affinity towards cloned human somatostatin 1 (hsst) receptor; in short: as §1
[3] = target: Somatostatin receptor type 4 (Homo sapiens, UniProt P31391); experiment: Binding affinity towards cloned human somatostatin 4 (hsst) receptor
[4] = target: Somatostatin receptor type 3 (Homo sapiens, UniProt P32745); experiment: Binding affinity towards cloned human somatostatin 3 (hsst) receptor; in short: as §1
[5] = target: Somatostatin receptor type 5 (Homo sapiens, UniProt P35346); experiment: Binding affinity towards cloned human somatostatin 5 (hsst) receptor; in short: as §1
[6] = target: Somatostatin receptor; experiment: Compound was tested for in vitro SRIF inhibition of GH release in rats; assay type: functional
In short: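 Adult male rat anterior pituitary cells, dispersed with trypsin/DNase, cultured 4-5 days. Then 3 h at 37 °C in medium 199 with 1% BSA, GHRH(1-29)NH2 1 nM and SRIF 1 nM, with analogue at six doses (up to 10 µM, some to 100 µM), triplicate wells. GH in medium measured by double-antibody RIA. Antagonist IC50 taken from n separate dose-response curves.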

Somatostatin receptor type 3, sequence (P32745 whole entry): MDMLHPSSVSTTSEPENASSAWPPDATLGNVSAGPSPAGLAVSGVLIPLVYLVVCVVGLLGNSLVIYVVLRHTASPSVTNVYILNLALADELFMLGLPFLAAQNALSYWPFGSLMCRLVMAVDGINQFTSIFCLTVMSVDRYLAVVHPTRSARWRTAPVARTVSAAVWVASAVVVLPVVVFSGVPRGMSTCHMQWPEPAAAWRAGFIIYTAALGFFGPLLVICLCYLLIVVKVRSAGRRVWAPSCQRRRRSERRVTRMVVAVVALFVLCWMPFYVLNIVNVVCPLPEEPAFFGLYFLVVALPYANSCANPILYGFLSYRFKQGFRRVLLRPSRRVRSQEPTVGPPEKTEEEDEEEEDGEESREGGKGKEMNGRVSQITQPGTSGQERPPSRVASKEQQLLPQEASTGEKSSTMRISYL
Somatostatin receptor type 5, sequence (P35346 whole entry): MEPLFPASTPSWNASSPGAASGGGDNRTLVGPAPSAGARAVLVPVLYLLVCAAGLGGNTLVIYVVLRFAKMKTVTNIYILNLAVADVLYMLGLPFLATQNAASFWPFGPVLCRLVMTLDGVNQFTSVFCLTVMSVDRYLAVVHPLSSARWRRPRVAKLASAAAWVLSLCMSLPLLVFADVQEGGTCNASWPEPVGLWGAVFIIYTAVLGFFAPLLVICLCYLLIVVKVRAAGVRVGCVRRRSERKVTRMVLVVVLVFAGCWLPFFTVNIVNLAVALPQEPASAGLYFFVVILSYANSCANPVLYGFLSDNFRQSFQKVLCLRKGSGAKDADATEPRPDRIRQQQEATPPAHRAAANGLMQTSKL
Somatostatin receptor type 4, sequence (P31391 whole entry): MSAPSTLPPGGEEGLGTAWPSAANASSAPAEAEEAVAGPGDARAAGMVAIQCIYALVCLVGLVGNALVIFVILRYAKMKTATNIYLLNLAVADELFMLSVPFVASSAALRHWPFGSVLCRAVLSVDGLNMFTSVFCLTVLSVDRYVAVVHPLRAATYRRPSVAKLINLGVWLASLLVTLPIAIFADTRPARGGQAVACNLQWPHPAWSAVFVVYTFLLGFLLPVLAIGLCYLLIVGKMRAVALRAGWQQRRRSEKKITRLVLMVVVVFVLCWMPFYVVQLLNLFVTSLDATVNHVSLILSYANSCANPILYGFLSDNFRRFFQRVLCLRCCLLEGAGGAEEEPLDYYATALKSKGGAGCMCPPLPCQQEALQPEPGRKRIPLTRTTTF
Somatostatin receptor type 1, sequence (P30872 whole entry): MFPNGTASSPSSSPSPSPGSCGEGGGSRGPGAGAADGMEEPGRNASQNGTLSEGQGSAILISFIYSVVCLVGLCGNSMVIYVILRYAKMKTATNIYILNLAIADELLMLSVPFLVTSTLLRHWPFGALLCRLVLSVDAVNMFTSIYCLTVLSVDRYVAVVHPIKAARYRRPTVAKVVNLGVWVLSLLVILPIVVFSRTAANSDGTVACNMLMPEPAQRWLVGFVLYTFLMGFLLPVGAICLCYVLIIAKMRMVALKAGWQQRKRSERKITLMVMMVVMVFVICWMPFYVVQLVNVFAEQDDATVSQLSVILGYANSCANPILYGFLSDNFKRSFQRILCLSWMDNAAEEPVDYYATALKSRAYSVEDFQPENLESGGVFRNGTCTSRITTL
Somatostatin receptor type 2, sequence (P30874 whole entry): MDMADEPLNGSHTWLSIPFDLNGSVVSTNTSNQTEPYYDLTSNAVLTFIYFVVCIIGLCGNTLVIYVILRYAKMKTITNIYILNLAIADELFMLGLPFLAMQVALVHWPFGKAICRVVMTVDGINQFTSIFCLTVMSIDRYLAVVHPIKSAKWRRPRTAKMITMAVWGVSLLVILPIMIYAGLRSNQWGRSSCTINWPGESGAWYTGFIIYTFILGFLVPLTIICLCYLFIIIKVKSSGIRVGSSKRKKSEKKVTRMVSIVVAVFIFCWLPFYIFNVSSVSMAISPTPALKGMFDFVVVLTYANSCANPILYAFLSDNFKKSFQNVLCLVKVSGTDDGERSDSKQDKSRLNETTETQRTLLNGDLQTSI

Structure (SMILES)	Ki [1] [nM]	IC50 [2] [nM]	IC50 [3] [nM]	IC50 [4] [nM]	Ki [5] [nM]	IC50 [6] [µM]
CC(C)[C@@H]1NC(=O)[C@H](CCCCN)NC(=O)[C@@H](Cc2c[nH]c3ccccc23)NC(=O)[C@H](Cc2ccc(O)cc2)NC(=O)[C@H](NC(=O)[C@H](N)Cc2ccc(-c3ccccc3)cc2)CSSC[C@@H](C(=O)N[C@@H](Cc2ccc3ccccc3c2)C(N)=O)NC1=O (H-[dBip][dC]Y[dW]KVC[2Nal]-NH2; disulfide 2-7)	793	1440	1000	466	243	0.81
C[C@@H](O)[C@H](NC(=O)[C@@H]1CSSC[C@@H](NC(=O)[C@@H](N)Cc2ccccc2)C(=O)N[C@@H](Cc2cccnc2)C(=O)N[C@H](Cc2c[nH]c3ccccc23)C(=O)N[C@@H](CCCCN)C(=O)N[C@@H]([C@@H](C)O)C(=O)N1)C(N)=O	291	1000	1000	934	2360	0.905
CC(C)[C@@H]1NC(=O)[C@H](CCCCN)NC(=O)[C@@H](Cc2c[nH]c3ccccc23)NC(=O)[C@H](Cc2cccnc2)NC(=O)[C@H](NC(=O)[C@@H](N)Cc2ccc3ccccc3c2)CSSC[C@@H](C(=O)N[C@@H](Cc2ccc3ccccc3c2)C(N)=O)NC1=O (H-[2Nal][dC][3Pal][dW]KVC[2Nal]-NH2; disulfide 2-7)	75.9	506	1000	171	524	0.0151
C[C@@H](O)[C@@H]1NC(=O)[C@H](CCCCN)NC(=O)[C@@H](Cc2c[nH]c3ccccc23)NC(=O)[C@H](Cc2ccc(O)cc2)NC(=O)[C@H](NC(=O)[C@H](N)Cc2ccc3ccccc3c2)CSSC[C@@H](C(=O)N[C@@H](Cc2ccc3ccccc3c2)C(N)=O)NC1=O	202	1040	605			180
CC(C)[C@@H]1NC(=O)[C@H](CCCCN)NC(=O)[C@@H](Cc2c[nH]c3ccccc23)NC(=O)[C@H](Cc2ccc(O)cc2)NC(=O)[C@H](NC(=O)[C@@H](N)Cc2ccc3ccccc3c2)CSSC[C@@H](C(=O)N[C@H](Cc2ccc3ccccc3c2)C(N)=O)NC1=O	46.1	1000	1000	2280	1250	0.28
CC(=O)N[C@@H](Cc1ccc2ccccc2c1)C(=O)N[C@@H]1CSSC[C@@H](C(=O)N[C@@H](Cc2ccc3ccccc3c2)C(N)=O)NC(=O)[C@H](C(C)C)NC(=O)[C@H](CCCCN)NC(=O)[C@@H](Cc2c[nH]c3ccccc23)NC(=O)[C@H](Cc2ccc(O)cc2)NC1=O (Ac-[2Nal][dC]Y[dW]KVC[2Nal]-NH2; disulfide 2-7)	48.2	1020	1000	144	130	0.0567
CC(C)[C@@H]1NC(=O)[C@H](CCCCN)NC(=O)[C@@H](Cc2c[nH]c3ccccc23)NC(=O)[C@H](Cc2ccc(O)cc2)NC(=O)[C@H](NC(=O)[C@H](N)Cc2ccc3ccccc3c2)CSSC[C@H](C(=O)N[C@H](Cc2ccc3ccccc3c2)C(N)=O)NC1=O						0.375
CC(C)[C@@H]1NC(=O)[C@H](CCCCN)NC(=O)[C@@H](Cc2c[nH]c3ccccc23)NC(=O)[C@H](Cc2ccc(O)cc2)NC(=O)[C@@H](NC(=O)[C@H](N)Cc2ccc3ccccc3c2)CSSC[C@H](C(=O)N[C@@H](Cc2ccc3ccccc3c2)C(N)=O)NC1=O (stereo in doubt; 23)	68.5	494	312	292	744	1.36
CC(C)[C@@H]1NC(=O)[C@H](CCCCN)NC(=O)[C@@H](Cc2c[nH]c3ccccc23)NC(=O)[C@H](Cc2ccc(O)cc2)NC(=O)[C@H](NC(=O)[C@@H](N)Cc2ccc3ccccc3c2)CSSC[C@@H](C(=O)NC(C)(C)C)NC1=O						108.6
C[C@@H](O)[C@H](NC(=O)[C@@H]1CSSC[C@@H](NC(=O)[C@@H](N)Cc2ccc(O)cc2)C(=O)N[C@@H](Cc2cccnc2)C(=O)N[C@H](Cc2c[nH]c3ccccc23)C(=O)N[C@@H](CCCCN)C(=O)N[C@@H]([C@@H](C)O)C(=O)N1)C(N)=O	1000	1000	1000	1380		98.65
CC(C)[C@H](NC(=O)[C@H](CCCCN)NC(=O)[C@@H](Cc1c[nH]c2ccccc12)NC(=O)[C@H](Cc1ccc(O)cc1)NC(=O)[C@@H](Cc1ccc(Cl)cc1)NC(=O)[C@@H](N)Cc1ccc2ccccc2c1)C(=O)N[C@@H](Cc1ccccc1)C(=O)N[C@H](C(N)=O)[C@@H](C)O (H-[2Nal][dPhe(4-Cl)]Y[dW]KVFT-NH2)	706	1000	2840	1130	1840	3.03
CC(C)[C@@H]1NC(=O)[C@H](CCCCN)NC(=O)[C@@H](Cc2c[nH]c3ccccc23)NC(=O)[C@H](Cc2ccc(O)cc2)NC(=O)[C@H](NC(=O)[C@@H](N)Cc2ccc3ccccc3c2)CSSC[C@@H](C(=O)N[C@@H](Cc2ccc(O)cc2)C(N)=O)NC1=O (H-[2Nal][dC]Y[dW]KVCY-NH2; disulfide 2-7)						0.05
CC(C)[C@@H]1NC(=O)[C@H](CCCCN)NC(=O)[C@@H](Cc2c[nH]c3ccccc23)NC(=O)[C@H](Cc2c[nH]cn2)NC(=O)[C@H](NC(=O)[C@@H](N)Cc2ccc3ccccc3c2)CSSC[C@@H](C(=O)N[C@@H](Cc2ccc3ccccc3c2)C(N)=O)NC1=O (H-[2Nal][dC]H[dW]KVC[2Nal]-NH2; disulfide 2-7)	82.5	1000	943	68	501	0.053
CC(C)[C@H](NC(=O)[C@H](CCCCN)NC(=O)[C@@H](Cc1c[nH]c2ccccc12)NC(=O)[C@H](Cc1ccc(O)cc1)NC(=O)[C@@H](Cc1ccc(Cl)cc1)NC(=O)[C@H](N)Cc1ccc2ccccc2c1)C(=O)N[C@@H](Cc1ccccc1)C(=O)N[C@H](C(N)=O)[C@@H](C)O (H-[d2Nal][dPhe(4-Cl)]Y[dW]KVFT-NH2)	144	1000	1000	89.9	21.6	3.96
CC(C)[C@@H]1NC(=O)[C@H](CCCCN)NC(=O)[C@@H](Cc2c[nH]c3ccccc23)NC(=O)[C@H](Cc2cccnc2)NC(=O)[C@H](NC(=O)[C@@H](N)Cc2ccccc2)CSSC[C@@H](C(=O)N[C@@H](Cc2ccc3ccccc3c2)C(N)=O)NC1=O (H-F[dC][3Pal][dW]KVC[2Nal]-NH2; disulfide 2-7)	123	535	1000	373	769	0.058
